From ChEMBL document CHEMBL3108729, “Design, synthesis and anticonvulsant evaluation of N-(benzo[d]thiazol-2-ylcarbamoyl)-2-methyl-4-oxoquinazoline-3(4H)-carbothioamide derivatives: a hybrid pharmacophore approach” (Eur J Med Chem, 2013)
The source made the active and inactive calls. The calls are words filed in the database; no cut-off is given here.

Tests used:
[1] = system: Mus musculus; assay: Anticonvulsant activity in albino mouse assessed as protection against maximal electroshock-induced seizures at 300 mg/kg, ip measured after 4 hrs; type: functional, organism-based; set-up: dose 300 mg/kg
[2] = system: Mus musculus; assay: Neurotoxicity in ip dosed albino mouse after 0.5 hrs by rotorod test; type: toxicity, organism-based; conditions: in vivo
How it was run: (§1)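 Swiss mice, four per dose, received 30, 100 or 300 mg/kg i.p. and were placed on a rotorod at 0.5 and 4 h. Neurotoxicity meant failure to keep balance for 1 min. The value reported is the minimum dose affecting half or more of the mice.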

[3] = system: Mus musculus; assay: Anticonvulsant activity in ip dosed albino mouse assessed as protection against maximal electroshock-induced seizures after 0.5 hrs; type: functional; conditions: read-out: MED
[4] = system: Mus musculus; assay: Neurotoxicity in albino mouse at 300 mg/kg, ip after 4 hrs by rotorod test; type: toxicity, organism-based; set-up: dose 300 mg/kg, route intraperitoneal; conditions: in vivo; how it was run: as §1
[5] = system: Mus musculus; assay: Anticonvulsant activity in ip dosed albino mouse assessed as protection against maximal electroshock-induced seizures after 4 hrs; type: functional; conditions: read-out: MED
[6] = system: Mus musculus; assay: Neurotoxicity in ip dosed albino mouse after 4 hrs by rotorod test; type: toxicity, organism-based; conditions: in vivo; how it was run: as §1
[7] = system: Mus musculus; assay: Neurotoxicity in albino mouse at 300 mg/kg, ip after 0.5 hrs by rotorod test; type: toxicity, organism-based; set-up: dose 300 mg/kg, route intraperitoneal; conditions: in vivo
How it was run: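 Swiss mice (25–30 g), four per dose, got 30, 100 or 300 mg/kg i.p. and were checked on the rotorod at 0.5 and 4 h. Motor impairment meant failure to keep equilibrium on the rod for 1 min. The value is the minimum dose at which half or more of the mice were impaired.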

[8] = system: Mus musculus; assay: Anticonvulsant activity in albino mouse assessed as protection against maximal electroshock-induced seizures at 300 mg/kg, ip measured after 0.5 hrs; type: functional, organism-based; set-up: dose 300 mg/kg
[9] = system: Rattus norvegicus; assay: Hepatotoxicity in albino rat assessed as change in SGOT level at 30 mg/kg, po for 14 days (reference value: 74.2+/-5.95 units/ml); type: toxicity, organism-based; set-up: dose 30 mg/kg, route oral; conditions: in vivo, 336 h
[10] = Neurotoxicity in po dosed albino rat after 0.5 hrs; type: toxicity, organism-based; conditions: in vivo
[11] = Protective index, ratio of TD50 for neurotoxicity to ED50 for protection against pentylenetetrazole-induced seizure in albino rat after 0.5 hrs; type: toxicity, organism-based; conditions: in vivo, read-out: Ratio TD50/ED50
How it was run: (§2)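 Rats received oral doses in groups of eight at the time of peak effect, with at least three points in the 10–90% range for seizure protection or minimal neurotoxicity. ED50, TD50 and 95% confidence intervals were computed by regression, and PI was calculated as TD50/ED50.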

[12] = system: Rattus norvegicus; assay: Anticonvulsant activity in po dosed albino rat assessed as protection against pentylenetetrazole-induced seizure after 0.5 hrs; type: functional
[13] = system: Rattus norvegicus; assay: Anticonvulsant activity in Wistar rat assessed as inhibition of GABA-induced seizures measuring minimum GABA level per 100 mg whole brain required for 50 % inhibition at 100 mg/kg, ip as single dose measured after 2 hrs (reference value: 46.4 +/- 5.50 ug/100 mg brain); type: functional; conditions: route intraperitoneal
[14] = system: Rattus norvegicus; assay: Anticonvulsant activity in Wistar rat assessed as inhibition of GABA-induced seizures measuring minimum GABA level per 100 mg whole brain required for 50 % inhibition at 30 mg/kg, po for 7 days (reference value: 51.5 +/- 2.60 ug/100 mg brain); type: functional
How it was run: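 Adult Wistar rats in groups of six were dosed orally at 30 mg/kg for 7 days. Whole-brain GABA was then measured enzymatically in ethanol extracts as µg/100 mg tissue. Values are mean ± SEM of six rats versus control (Student's t test).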

[15] = Protective index, ratio of TD50 for neurotoxicity to ED50 for protection against maximal electroshock-induced seizure in albino rat after 0.5 hrs; type: toxicity, organism-based; conditions: in vivo, read-out: Ratio TD50/ED50; how it was run: as §2
[16] = system: Rattus norvegicus; assay: Hepatotoxicity in albino rat assessed as change in SGPT level at 30 mg/kg, po for 14 days (reference value: 46.1+/-5.25 units/ml); type: toxicity, organism-based; set-up: dose 30 mg/kg, route oral; conditions: in vivo, 336 h
[17] = system: Rattus norvegicus; assay: Anticonvulsant activity in po dosed albino rat assessed as protection against maximal electroshock-induced seizures after 0.5 hrs; type: functional
[18] = system: Mus musculus; assay: Anticonvulsant activity in ip dosed albino mouse assessed as protection against AMPA-induced tonic phase of seizures after 30 mins; type: functional; conditions: 0.5 h
How it was run: (§3)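 Mice were dosed i.p. over 10–100 µmol/kg. After 30 min, AMPA was injected i.c.v. into a lateral ventricle under ether anaesthesia, at 9.7 nmol for clonus or 11.7 nmol for forelimb tonic extension. Mice were observed singly for 30 min. ED50 values with 95% confidence limits were derived from dose–response data.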

[19] = system: Mus musculus; assay: Anticonvulsant activity in ip dosed albino mouse assessed as protection against AMPA-induced clonic phase of seizures after 30 mins; type: functional; conditions: 0.5 h; how it was run: as §3
[20] = system: Rattus norvegicus; assay: Hepatotoxicity in albino rat assessed as change in SGOT level at 25 mg/kg, po for 14 days (reference value: 74.2+/-5.95 units/ml); type: toxicity, organism-based; set-up: dose 25 mg/kg, route oral; conditions: in vivo, 336 h
[21] = system: Rattus norvegicus; assay: Anticonvulsant activity in po dosed albino rat assessed as protection against pentylenetetrazole-induced seizure after 2 hrs; type: functional
[22] = system: Rattus norvegicus; assay: Hepatotoxicity in albino rat assessed as change in SGPT level at 25 mg/kg, po for 14 days (reference value: 46.1+/-5.25 units/ml); type: toxicity, organism-based; set-up: dose 25 mg/kg, route oral; conditions: in vivo, 336 h
[23] = in vivo; conditions: albino, rat
[24] = Neurotoxicity in po dosed albino rat after 2 hrs; type: toxicity, organism-based; conditions: in vivo
How it was run: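 Rats on oral fixed-dose testing (30 or 50 mg/kg) were scored for motor impairment in parallel with seizure testing, at five time points from one quarter hour to 4 h. The rotorod end point was failure to keep equilibrium for 1 min.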

[25] = system: Rattus norvegicus; assay: Anticonvulsant activity in po dosed albino rat assessed as protection against maximal electroshock-induced seizures after 2 hrs; type: functional
[26] = system: Mus musculus; assay: Anticonvulsant activity in ip dosed albino mouse assessed as protection against 6 Hz electroshock-induced seizures after 1 hr; type: functional
[27] = Neurotoxicity in po dosed albino mouse after 1 hr; type: toxicity, organism-based; conditions: in vivo
[28] = Protective index, ratio of TD50 for neurotoxicity to ED50 for protection against pentylenetetrazole-induced seizure in albino rat after 2 hrs; type: toxicity, organism-based; conditions: in vivo, read-out: Ratio TD50/ED50
How it was run: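 Groups of eight rats were dosed orally at the previously estimated time of peak effect, at several doses, until at least three points fell within 10–90% protection or minimal neurotoxicity. ED50 and TD50 with 95% confidence limits came from regression of the plotted data. Protective index was calculated as TD50/ED50.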

[29] = system: Rattus norvegicus; assay: Anticonvulsant activity in Wistar rat assessed as inhibition of GABA-induced seizures measuring minimum GABA level per 100 mg whole brain required for 50 % inhibition at 30 mg/kg, ip as single dose measured after 2 hrs (reference value: 46.4 +/- 5.50 ug/100 mg brain); type: functional; conditions: route intraperitoneal
[30] = system: Rattus norvegicus; assay: Anticonvulsant activity in po dosed albino rat assessed as protection against maximal electroshock-induced seizures after 1 hr; type: functional
[31] = Neurotoxicity in po dosed albino rat after 1 hr; type: toxicity, organism-based; conditions: in vivo
[32] = system: Rattus norvegicus; assay: Anticonvulsant activity in po dosed albino rat assessed as protection against pentylenetetrazole-induced seizure after 1 hr; type: functional

| Structure (SMILES) | Activity [1] | MTC [2] [mg/kg] | minimal effective dose [3] [mg/kg] | Activity [4] | minimal effective dose [5] [mg/kg] | other results |
| --- | --- | --- | --- | --- | --- | --- |
| Cc1ccc2nc(NC(=O)NC(=S)n3c(C)nc4ccccc4c3=O)sc2c1 | inactive | 300 | 300 | Non-toxic | – | – |
| Cc1nc2cc(Cl)ccc2c(=O)n1C(=S)NC(=O)Nc1nc2ccc(Cl)cc2s1 | – | 300 | 100 | – | 100 | – |
| Cc1nc2cc(Cl)ccc2c(=O)n1C(=S)NC(=O)Nc1nc2ccc(Br)cc2s1 | inactive | 300 | 100 | – | – | MTC [6]: 300 mg/kg |
| Cc1nc2cc(Cl)ccc2c(=O)n1C(=S)NC(=O)Nc1nc2ccc(F)cc2s1 | – | – | 300 | – | 300 | – |
| Cc1nc2cc(Cl)ccc2c(=O)n1C(=S)NC(=O)Nc1nc2c(Cl)cccc2s1 | inactive | – | 300 | – | – | MTC [6]: 300 mg/kg; Activity [7]: Non-toxic |
| Cc1nc2cc(Cl)ccc2c(=O)n1C(=S)NC(=O)Nc1nc2c(Br)cccc2s1 | inactive | – | – | – | – | Activity [8]: inactive |
| Cc1nc2ccccc2c(=O)n1C(=S)NC(=O)Nc1nc2ccc(OC(F)(F)F)cc2s1 | – | 300 | 30 | Non-toxic | 30 | Activity [9]: 72.4 U/ml; TD50 at 0.5 h [10]: > 2150 µmol/kg; selectivity ratio at 0.5 h [11]: > 4.2; ED50 [12]: 510 µmol/kg; GABA level [13]: 75.5 µg/100 mg brain; GABA level [14]: 68.2 µg/100 mg brain; selectivity ratio at 0.5 h [15]: > 26; Activity [16]: 44.7 U/ml; ED50 [17]: 82.5 µmol/kg; ED50 [18]: 28.5 µmol/kg; ED50 [19]: 37.9 µmol/kg |
| Cc1nc2cc(F)ccc2c(=O)n1C(=S)NC(=O)Nc1nc2c(Cl)cccc2s1 | inactive | 300 | 300 | Non-toxic | – | – |
| Cc1nc2cc(F)ccc2c(=O)n1C(=S)NC(=O)Nc1nc2ccc(O)cc2s1 | inactive | – | – | – | – | Activity [8]: inactive |
| O=C1NC(=O)C(c2ccccc2)(c2ccccc2)N1 [PHENYTOIN] | – | 100 | 30 | – | 30 | Activity [20]: 84.1 U/ml; ED50 [21]: > 3540 µmol/kg; MTC [6]: 100 mg/kg; Activity [22]: 52.6 U/ml; selectivity ratio at 2 h [23]: > 22; TD50 at 2 h [24]: > 1980 µmol/kg; ED50 [25]: 92 µmol/kg |
| Cc1nc2cc(Cl)ccc2c(=O)n1C(=S)NC(=O)Nc1nc2ccc(OC(F)(F)F)cc2s1 | – | 300 | 100 | Non-toxic | 100 | – |
| COc1ccc2nc(NC(=O)NC(=S)n3c(C)nc4ccccc4c3=O)sc2c1 | inactive | – | – | – | – | Activity [8]: inactive |
| CCC1(C)CC(=O)NC1=O (stereo unspecified) [ETHOSUXIMIDE] | inactive | – | – | Non-toxic | – | ED50 [21]: 1180 µmol/kg; Activity [8]: inactive; TD50 at 2 h [24]: > 3540 µmol/kg; ED50 [26]: 1180 µmol/kg; ED50 [25]: > 3540 µmol/kg; Activity [7]: Non-toxic; TD50 at 1 h [27]: 2410 µmol/kg; selectivity ratio at 2 h [28]: > 3 |
| CN1C(=O)CC(=O)N(c2ccccc2)c2cc(Cl)ccc21 [CLOBAZAM] | – | – | – | – | – | Activity [29]: 101 µg; GABA level [14]: 110 µg/100 mg brain |
| NC(=O)N1c2ccccc2C=Cc2ccccc21 [CARBAMAZEPINE] | – | 100 | 30 | – | 100 | ED50 [30]: 15.1 µmol/kg; TD50 at 1 h [31]: 1530 µmol/kg; MTC [6]: 300 mg/kg; ED50 [32]: > 1060 µmol/kg |
| Cc1nc2ccccc2c(=O)n1C(=S)NC(=O)Nc1nc2ccc(F)cc2s1 | – | 300 | 30 | Non-toxic | 100 | – |
| COc1ccc2nc(NC(=O)NC(=S)n3c(C)nc4cc(F)ccc4c3=O)sc2c1 | inactive | – | – | – | – | Activity [8]: inactive |
